In ChEMBL document CHEMBL3046492, “Synthesis, insecticidal, and acaricidal activities of novel 2-aryl-pyrrole derivatives containing ester groups” (2008):
≈ marks a conversion by molar mass, not a printed value.

Assays:
Format in all cases: functional
Mythimna separata [1] = test: Insecticidal activity against fourth-instar larval stage of Mythimna separata (Oriental armyworm) in compound pretreated corn leaves assessed as mortality at 10 mg/kg at 25 +/-1 degC measured after 2 days
Tetranychus cinnabarinus [2] = test: Acaricidal activity against adult Tetranychus cinnabarinus (carmine spider mite) in sieva bean plants assessed as mortality at 50 mg/kg treated for 3 secs measured after 2 days; details: 48 h
Culex pipiens pallens [3] = test: Insecticidal activity against fourth-instar larval stage of Culex pipiens pallens (mosquito) assessed as mortality at 0.10 mg/kg at 25 +/-1 degC after 2 days; details: 48 h
How it was run: (§1)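 Test solutions were prepared by adding 1 mL of each concentrated dilution to 99 mL water. Bioassays were run at 25 ± 1 °C on laboratory-reared insects.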

Mythimna separata [4] = test: Insecticidal activity against fourth-instar larval stage of Mythimna separata (Oriental armyworm) in compound pretreated corn leaves assessed as mortality at 20 mg/kg at 25 +/-1 degC measured after 2 days
Culex pipiens pallens [5] = test: Insecticidal activity against fourth-instar larval stage of Culex pipiens pallens (mosquito) assessed as mortality at 0.50 mg/kg at 25 +/-1 degC after 2 days; details: 48 h; how it was run: as §1
Tetranychus cinnabarinus [6] = test: Acaricidal activity against adult Tetranychus cinnabarinus (carmine spider mite) in sieva bean plants assessed as mortality at 100 mg/kg treated for 3 secs measured after 2 days; details: 48 h
Mythimna separata [7] = test: Insecticidal activity against fourth-instar larval stage of Mythimna separata (Oriental armyworm) in compound pretreated corn leaves assessed as mortality at 5 mg/kg at 25 +/-1 degC measured after 2 days
Tetranychus cinnabarinus [8] = test: Acaricidal activity against adult Tetranychus cinnabarinus (carmine spider mite) in sieva bean plants assessed as mortality at 200 mg/kg treated for 3 secs measured after 2 days; details: 48 h
Culex pipiens pallens [9] = test: Insecticidal activity against fourth-instar larval stage of Culex pipiens pallens (mosquito) assessed as mortality at 0.25 mg/kg at 25 +/-1 degC after 2 days; details: 48 h; how it was run: as §1
Tetranychus cinnabarinus [10] = test: Acaricidal activity against adult two spot Tetranychus cinnabarinus (carmine spider mite) assessed as mortality at 25 +/-2 degC treated for 10 secs measured after 24 hr by slide immersion method
How it was run: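 Thirty adult female mites were fixed dorsally on double-sided tape on a slide with a small brush. Slides were immersed and shaken for 10 s in diluted test solution, and excess liquid was removed. Slides were then held at 25 ± 2 °C in a Petri dish with moist filter paper. Dead mites were counted at 24 h. There were 3 replicates of 30 mites each, with chlorfenapyr as standard. LC50 was obtained by Finney probit analysis.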

Nephotettix cincticeps [11] = test: Toxic ratio, ratio of Chlorfenapyr LC50 to compound LC50 for third-instar larval stage of Nephotettix cincticeps (green rice leafhopper) measured after 48 hr by seedling-dipping method
Plutella xylostella [12] = test: Toxic ratio, ratio of Chlorfenapyr LC50 to compound LC50 for second-instar larval stage of Plutella xylostella (diamondback moth) by leaf disk assay
Nephotettix cincticeps [13] = test: Insecticidal activity against third instar larval stage of Nephotettix cincticeps (green rice leafhopper) in rice seedlings assessed as mortality treated for 15 secs before larval infestation measured after 48 hr by seedling-dipping method
Aphis fabae [14] = test: Insecticidal activity against apterous adult stage of Aphis fabae (black bean aphids) in soybean tender shoots assessed as mortality treated for 5 secs measured after 48 hr
How it was run: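 This was a slightly modified FAO dip test. Soybean tender shoots carrying 40-60 healthy apterous adult aphids were dipped in diluted compound for 5 s. Excess fluid was removed, and shoots were kept in a conditioned room. Mortality was scored at 48 h, with testing at 25 ± 1 °C.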

Tetranychus cinnabarinus [15] = test: Toxic ratio, ratio of Chlorfenapyr LC50 to compound LC50 for adult two spot Tetranychus cinnabarinus (carmine spider mite) measured after 24 hr by slide immersion method
Aphis fabae [16] = test: Toxic ratio, ratio of Chlorfenapyr LC50 to compound LC50 for apterous adult stage of Aphis fabae (black bean aphids) measured after 48 hr
Plutella xylostella [17] = test: Insecticidal activity against second-instar larval stage of Plutella xylostella (diamondback moth) in fresh cabbage leaves assessed as mortality treated for 15 secs before larval infestation by leaf disk assay; details: foliar

Row | Compound | mortality at 10 mg/kg (Mythimna separata [1]) | mortality at 50 mg/kg (Tetranychus cinnabarinus [2]) | mortality at 0.1 mg/kg (Culex pipiens pallens [3]) | mortality at 20 mg/kg (Mythimna separata [4]) | mortality at 0.5 mg/kg (Culex pipiens pallens [5]) | mortality at 100 mg/kg (Tetranychus cinnabarinus [6]) | mortality at 5 mg/kg (Mythimna separata [7]) | mortality at 200 mg/kg (Tetranychus cinnabarinus [8]) | mortality at 0.25 mg/kg (Culex pipiens pallens [9]) | LC50 (Tetranychus cinnabarinus [10]) | RatioLC50 (Nephotettix cincticeps [11]) | RatioLC50 (Plutella xylostella [12]) | LC50 (Nephotettix cincticeps [13]) | LC50 (Aphis fabae [14]) | RatioLC50 (Tetranychus cinnabarinus [15]) | RatioLC50 (Aphis fabae [16]) | LC50 (Plutella xylostella [17])
1 | N#Cc1c(Br)c(C(F)(F)F)n(COC=O)c1-c1ccc(Cl)cc1 | 100% | 82% | 50% | 100% | 100% | 89% | 0% | 100% | 100% | – | – | – | – | – | – | – | –
2 | CCC(=O)OCn1c(-c2ccc(Cl)cc2)c(C#N)c(Br)c1C(F)(F)F | 90% | 88% | 100% | 100% | 100% | 92% | 0% | 100% | 100% | – | – | – | – | – | – | – | –
3 | CCCC(=O)OCn1c(-c2ccc(Cl)cc2)c(C#N)c(Br)c1C(F)(F)F | 100% | 100% | 100% | 100% | 100% | 100% | 0% | 100% | 100% | – | – | – | – | – | – | – | –
4 | CC(C)CC(=O)OCn1c(-c2ccc(Cl)cc2)c(C#N)c(Br)c1C(F)(F)F | 100% | 100% | 100% | 100% | 100% | 100% | 0% | 100% | 100% | 0.43 µg/mL (≈ 0.927 µM) | 0.79 | 0.97 | 34.1 µg/mL (≈ 73.6 µM) | 17.8 µg/mL (≈ 38.5 µM) | 2.65 | 0.69 | 1.88 µg/mL (≈ 4.05 µM)
5 | CCOCn1c(-c2ccc(Cl)cc2)c(C#N)c(Br)c1C(F)(F)F [CHLORFENAPYR] | 100% | 93% | 100% | 100% | 100% | 97% | 0% | 100% | 100% | 1.14 µg/mL (≈ 2.8 µM) | 1 | 1 | 26.8 µg/mL (≈ 65.8 µM) | 12.2 µg/mL (≈ 30 µM) | 1 | 1 | 1.82 µg/mL (≈ 4.46 µM)
